Measured values reported in ChEMBL document CHEMBL3286281, “Amino derivatives of glycyrrhetinic acid as potential inhibitors of cholinesterases” (Bioorg Med Chem, 2014).

Legend:
[1] = target: Acetylcholinesterase (Electrophorus electricus, UniProt O42275); test: Inhibition of Electrophorus electricus AChE using acetylthiocholine iodide as substrate after 20 mins measured for 1 min interval for 30 mins by Ellman's method
[2] = Selectivity ratio of Ki for Electrophorus electricus AChE to Ki for equine serum BChE
Outline: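 Ki from Ellman kinetics at pH 8.0 and 30 °C after 20 min enzyme–inhibitor–DTNB preincubation. Inhibitor at several concentrations plus a water blank; ATChI or BTChI at 0.9375, 0.625, 0.325 and 0.1875 mM. A415 read every 1 min for 30 min, in triplicate. Ki from Lineweaver-Burk, Dixon and Cornish-Bowden plots; F = Ki(AChE)/Ki(BChE).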

[3] = target: Cholinesterase (Equus caballus, UniProt P81908); test: Inhibition of equine serum BChE using butyrylthiocholine iodide as substrate after 20 mins measured for 1 min interval for 30 mins by Ellman's method
Sequence of Cholinesterase (P81908 whole entry): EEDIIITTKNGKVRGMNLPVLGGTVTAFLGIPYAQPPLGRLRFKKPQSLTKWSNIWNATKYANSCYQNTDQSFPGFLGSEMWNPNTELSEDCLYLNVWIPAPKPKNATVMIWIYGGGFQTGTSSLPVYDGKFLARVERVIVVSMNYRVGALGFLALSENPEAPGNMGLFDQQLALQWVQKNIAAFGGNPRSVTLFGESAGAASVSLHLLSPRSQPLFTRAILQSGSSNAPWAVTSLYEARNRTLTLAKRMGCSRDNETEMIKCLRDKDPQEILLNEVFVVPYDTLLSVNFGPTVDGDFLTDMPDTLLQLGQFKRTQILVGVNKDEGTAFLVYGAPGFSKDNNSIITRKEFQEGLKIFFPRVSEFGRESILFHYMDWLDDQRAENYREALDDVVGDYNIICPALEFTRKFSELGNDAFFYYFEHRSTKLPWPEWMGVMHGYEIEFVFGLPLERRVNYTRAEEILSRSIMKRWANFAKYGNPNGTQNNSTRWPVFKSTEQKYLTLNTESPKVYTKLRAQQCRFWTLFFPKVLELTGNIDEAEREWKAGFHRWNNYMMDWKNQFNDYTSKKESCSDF

[4] = Solubility of the compound; format: physicochemical

Sequence of Acetylcholinesterase (O42275 whole entry): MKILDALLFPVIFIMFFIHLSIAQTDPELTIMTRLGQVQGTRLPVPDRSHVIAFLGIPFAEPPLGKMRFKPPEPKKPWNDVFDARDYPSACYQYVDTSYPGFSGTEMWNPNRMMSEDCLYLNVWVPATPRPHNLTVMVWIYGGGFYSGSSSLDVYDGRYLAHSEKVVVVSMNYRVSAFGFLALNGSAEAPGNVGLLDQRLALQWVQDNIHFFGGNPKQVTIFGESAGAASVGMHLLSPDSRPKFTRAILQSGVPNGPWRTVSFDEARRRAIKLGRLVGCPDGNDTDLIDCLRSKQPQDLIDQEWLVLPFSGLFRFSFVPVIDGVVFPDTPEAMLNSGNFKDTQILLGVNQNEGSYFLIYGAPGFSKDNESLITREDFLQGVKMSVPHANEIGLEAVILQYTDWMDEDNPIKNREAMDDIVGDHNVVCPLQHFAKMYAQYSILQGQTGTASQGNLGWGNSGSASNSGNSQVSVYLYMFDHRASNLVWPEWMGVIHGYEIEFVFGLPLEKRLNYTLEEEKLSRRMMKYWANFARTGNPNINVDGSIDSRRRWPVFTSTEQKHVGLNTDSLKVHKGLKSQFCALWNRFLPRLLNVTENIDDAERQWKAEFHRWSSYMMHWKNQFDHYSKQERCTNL

| solubility [4] | Compound | Ki [1] | Ratio Ki [2] | Ki [3] |
| --- | --- | --- | --- | --- |
| – | COC(=O)[C@@]1(C)CC[C@]2(C)CC[C@]3(C)C(=CC(=O)[C@@H]4[C@@]5(C)CC[C@H](OC(=O)[C@@H](N)CCCCN)C(C)(C)[C@@H]5CC[C@]43C)[C@@H]2C1 | 20 µM | < 0.2 | > 100 µM |
| – | COC(=O)[C@@]1(C)CC[C@]2(C)CC[C@]3(C)C(=CC(=O)[C@@H]4[C@@]5(C)CC[C@H](OC(=O)[C@@H]6CCCN6)C(C)(C)[C@@H]5CC[C@]43C)[C@@H]2C1 | 23.5 µM | < 0.24 | > 100 µM |
| – | CC1(C)[C@@H](O)CC[C@]2(C)[C@H]3C(=O)C=C4[C@@H]5C[C@@](C)(C(=O)NCCCCN)CC[C@]5(C)CC[C@@]4(C)[C@]3(C)CC[C@@H]12 | 41.8 µM | 0.56 | 74.3 µM |
| – | COC(=O)[C@@]1(C)CC[C@]2(C)CC[C@]3(C)C(=CC(=O)[C@@H]4[C@@]5(C)CC[C@H](OC(=O)[C@H](C)N)C(C)(C)[C@@H]5CC[C@]43C)[C@@H]2C1 [listing 1 of 3 here] | – | < 0.21 | – |
| – | COC(=O)[C@@]1(C)CC[C@]2(C)CC[C@]3(C)C(=CC(=O)[C@@H]4[C@@]5(C)CC[C@H](OC(=O)[C@@H](N)CC(=O)O)C(C)(C)[C@@H]5CC[C@]43C)[C@@H]2C1 | 16.2 µM | < 0.16 | > 100 µM |
| Insoluble | COC(=O)[C@@]1(C)CC[C@]2(C)CC[C@]3(C)C(=CC(=O)[C@@H]4[C@@]5(C)CC[C@H](OC(=O)[C@@H](N)C(C)C)C(C)(C)[C@@H]5CC[C@]43C)[C@@H]2C1 | – | – | – |
| – | COC(=O)[C@@]1(C)CC[C@]2(C)CC[C@]3(C)C(=CC(=O)[C@@H]4[C@@]5(C)CC[C@H](OC(=O)[C@@H](N)CC(=O)OCc6ccccc6)C(C)(C)[C@@H]5CC[C@]43C)[C@@H]2C1 | 28.1 µM | < 0.28 | > 100 µM |
| – | C=CCCOC(=O)[C@@]1(C)CC[C@]2(C)CC[C@]3(C)C(=CC(=O)[C@@H]4[C@@]5(C)CC[C@H](O)C(C)(C)[C@@H]5CC[C@]43C)[C@@H]2C1 | 14.9 µM | < 0.15 | > 100 µM |
| – | CC1(C)[C@@H](O)CC[C@]2(C)[C@H]3C(=O)C=C4[C@@H]5C[C@@](C)(C(=O)NCCCCCN)CC[C@]5(C)CC[C@@]4(C)[C@]3(C)CC[C@@H]12 | > 100 µM | – | > 100 µM |
| – | CCOC(=O)[C@@]1(C)CC[C@]2(C)CC[C@]3(C)C(=CC(=O)[C@@H]4[C@@]5(C)CC[C@H](OC(=O)[C@@H](N)Cc6ccccc6)C(C)(C)[C@@H]5CC[C@]43C)[C@@H]2C1 | 13.7 µM | < 0.14 | > 100 µM |
| – | CC1(C)[C@@H](O)CC[C@]2(C)[C@H]3C(=O)C=C4[C@@H]5C[C@@](C)(C(=O)OC/C=C/CBr)CC[C@]5(C)CC[C@@]4(C)[C@]3(C)CC[C@@H]12 | 29.6 µM | < 0.74 | > 40 µM |
| – | CCOC(=O)[C@@]1(C)CC[C@]2(C)CC[C@]3(C)C(=CC(=O)[C@@H]4[C@@]5(C)CC[C@H](OC(=O)[C@H](Cc6ccccc6)NC(=O)OC(C)(C)C)C(C)(C)[C@@H]5CC[C@]43C)[C@@H]2C1 | > 2 µM | – | > 2 µM |
| – | COC(=O)[C@@]1(C)CC[C@]2(C)CC[C@]3(C)C(=CC(=O)[C@@H]4[C@@]5(C)CC[C@H](OC(=O)CN)C(C)(C)[C@@H]5CC[C@]43C)[C@@H]2C1 | 19.8 µM | < 0.2 | > 100 µM |
| – | CC1(C)[C@@H](O)CC[C@]2(C)[C@H]3C(=O)C=C4[C@@H]5C[C@@](C)(C(=O)O/C(=N\C6CCCCC6)NC6CCCCC6)CC[C@]5(C)CC[C@@]4(C)[C@]3(C)CC[C@@H]12 | > 10 µM | – | > 10 µM |
| – | COC(=O)[C@@]1(C)CC[C@]2(C)CC[C@]3(C)C(=CC(=O)[C@@H]4[C@@]5(C)CC[C@H](OC(=O)[C@@H](N)CCC(=O)O)C(C)(C)[C@@H]5CC[C@]43C)[C@@H]2C1 | 18.9 µM | < 0.19 | > 100 µM |
| – | COC(=O)[C@@]1(C)CC[C@]2(C)CC[C@]3(C)C(=CC(=O)[C@@H]4[C@@]5(C)CC[C@H](OC(=O)[C@@H](N)CSCc6ccccc6)C(C)(C)[C@@H]5CC[C@]43C)[C@@H]2C1 | 40.6 µM | < 0.41 | > 100 µM |

| solubility [4] | Compound | Ki [1] | Ratio Ki [2] | Ki [3] |
| --- | --- | --- | --- | --- |
| Insoluble | CC[C@H](C)[C@H](N)C(=O)O[C@H]1CC[C@]2(C)[C@H]3C(=O)C=C4[C@@H]5C[C@@](C)(C(=O)OC)CC[C@]5(C)CC[C@@]4(C)[C@]3(C)CC[C@H]2C1(C)C | – | – | – |
| – | C[C@H](N)C(=O)O[C@H]1CC[C@]2(C)[C@H]3C(=O)C=C4[C@@H]5C[C@@](C)(C(=O)O)CC[C@]5(C)CC[C@@]4(C)[C@]3(C)CC[C@H]2C1(C)C | 24 µM | < 0.24 | > 100 µM |
| – | CC1(C)[C@@H](O)CC[C@]2(C)[C@H]3C(=O)C=C4[C@@H]5C[C@@](C)(C(=O)OCCBr)CC[C@]5(C)CC[C@@]4(C)[C@]3(C)CC[C@@H]12 | 23.8 µM | < 0.24 | > 100 µM |
| – | COC(=O)[C@@]1(C)CC[C@]2(C)CC[C@]3(C)C(=CC(=O)[C@@H]4[C@@]5(C)CC[C@H](OC(=O)[C@@H](N)Cc6ccccc6)C(C)(C)[C@@H]5CC[C@]43C)[C@@H]2C1 | 20.7 µM | < 0.21 | > 100 µM |
| – | CC1(C)[C@@H](O)CC[C@]2(C)[C@H]3C(=O)C=C4[C@@H]5C[C@@](C)(C(=O)O)CC[C@]5(C)CC[C@@]4(C)[C@]3(C)CC[C@@H]12 [ENOXOLONE] | > 100 µM | – | > 100 µM |
| – | COC(=O)[C@@]1(C)CC[C@]2(C)CC[C@]3(C)C(=CC(=O)[C@@H]4[C@@]5(C)CC[C@H](OC(=O)[C@@H](C)N)C(C)(C)[C@@H]5CC[C@]43C)[C@@H]2C1 | 17.7 µM | < 0.18 | > 100 µM |
| – | COC(=O)[C@@]1(C)CC[C@]2(C)CC[C@]3(C)C(=CC(=O)[C@@H]4[C@@]5(C)CC[C@H](OC(=O)[C@H](C)N)C(C)(C)[C@@H]5CC[C@]43C)[C@@H]2C1 [listing 2 of 3 here] | 20.8 µM | – | > 100 µM |
| Insoluble | COC(=O)[C@@]1(C)CC[C@]2(C)CC[C@]3(C)C(=CC(=O)[C@@H]4[C@@]5(C)CC[C@H](OC(=O)[C@@H](N)CCCN)C(C)(C)[C@@H]5CC[C@]43C)[C@@H]2C1 | – | – | – |
| – | CNCC(=O)O[C@H]1CC[C@]2(C)[C@H]3C(=O)C=C4[C@@H]5C[C@@](C)(C(=O)OC)CC[C@]5(C)CC[C@@]4(C)[C@]3(C)CC[C@H]2C1(C)C | 20.4 µM | < 0.21 | > 100 µM |
| – | CC(C)(C)OC(=O)NCCCNC(=O)[C@@]1(C)CC[C@]2(C)CC[C@]3(C)C(=CC(=O)[C@@H]4[C@@]5(C)CC[C@H](O)C(C)(C)[C@@H]5CC[C@]43C)[C@@H]2C1 | > 10 µM | – | > 10 µM |
| – | CCOC(=O)[C@@]1(C)CC[C@]2(C)CC[C@]3(C)C(=CC(=O)[C@@H]4[C@@]5(C)CC[C@H](OC(=O)[C@H](N)Cc6c[nH]c7ccccc67)C(C)(C)[C@@H]5CC[C@]43C)[C@@H]2C1 | 11.7 µM | < 0.12 | > 100 µM |
| Insoluble | COC(=O)CC[C@H](N)C(=O)O[C@H]1CC[C@]2(C)[C@H]3C(=O)C=C4[C@@H]5C[C@@](C)(C(=O)OC)CC[C@]5(C)CC[C@@]4(C)[C@]3(C)CC[C@H]2C1(C)C | – | – | – |
| Insoluble | COC(=O)[C@@]1(C)CC[C@]2(C)CC[C@]3(C)C(=CC(=O)[C@@H]4[C@@]5(C)CC[C@H](OC(=O)[C@@H](N)CC(C)C)C(C)(C)[C@@H]5CC[C@]43C)[C@@H]2C1 | – | – | – |
| – | CC1(C)[C@@H](OC(=O)CN)CC[C@]2(C)[C@H]3C(=O)C=C4[C@@H]5C[C@@](C)(C(=O)O)CC[C@]5(C)CC[C@@]4(C)[C@]3(C)CC[C@@H]12 | > 100 µM | – | > 100 µM |
| – | CC1(C)[C@@H](O)CC[C@]2(C)[C@H]3C(=O)C=C4[C@@H]5C[C@@](C)(C(=O)NCCN)CC[C@]5(C)CC[C@@]4(C)[C@]3(C)CC[C@@H]12 | > 100 µM | – | > 100 µM |
| Insoluble | COC(=O)C[C@H](N)C(=O)O[C@H]1CC[C@]2(C)[C@H]3C(=O)C=C4[C@@H]5C[C@@](C)(C(=O)OC)CC[C@]5(C)CC[C@@]4(C)[C@]3(C)CC[C@H]2C1(C)C | – | – | – |

| Compound | solubility [4] | Ki [1] | Ratio Ki [2] | Ki [3] |
| --- | --- | --- | --- | --- |
| COC(=O)[C@@]1(C)CC[C@]2(C)CC[C@]3(C)C(=CC(=O)[C@@H]4[C@@]5(C)CC[C@H](OC(=O)[C@H](C)N)C(C)(C)[C@@H]5CC[C@]43C)[C@@H]2C1 [listing 3 of 3 here] | Insoluble | – | – | – |
